# Data taken from ChEMBL document CHEMBL1144716, “Synthesis of 1-/2-substituted-[1,2,3]triazolo[4,5-g]phthalazine-4,9-diones and evaluation of their cytotoxicity and topoisomerase II inhibition” (Bioorg Med Chem, 2008).
# What was measured:
# A549 = assay: Cytotoxicity against human A549 cells after 3 days by SRB assay; assay type: functional, cell-based; conditions: A549, 72 h
# SK-OV-3 = assay: Cytotoxicity against human SKOV3 cells after 3 days by SRB assay; assay type: functional, cell-based; conditions: SK-OV-3, 72 h
# SK-MEL-2 = assay: Cytotoxicity against human SK-MEL-2 cells after 3 days by SRB assay; assay type: functional, cell-based; conditions: SK-MEL-2, 72 h
# XF498 = assay: Cytotoxicity against human XF498 cells after 3 days by SRB assay; assay type: functional, cell-based; conditions: XF498, 72 h
# HCT-15 = assay: Cytotoxicity against human HCT15 cells after 3 days by SRB assay; assay type: functional, cell-based; conditions: HCT-15, 72 h
# SNU-638 = assay: Cytotoxicity against human SNU638 cells after 3 days by SRB assay; assay type: functional, cell-based; conditions: SNU-638, 72 h
# HT-1080 = assay: Cytotoxicity against human HT1080 cells after 3 days by SRB assay; assay type: functional, cell-based; conditions: HT-1080, 72 h
# HL-60 = assay: Cytotoxicity against human HL60 cells after 3 days by SRB assay; assay type: functional, cell-based; conditions: HL-60, 72 h
# [1] = target: DNA topoisomerase 2-alpha (Homo sapiens, UniProt P11388); assay: Inhibition of human recombinant topoisomerase 2 by decatenation assay
# Method in brief: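 One unit of human recombinant topo II (the amount that fully decatenates 200 ng kDNA) with 200 ng kinetoplast DNA in 50 mM Tris-HCl pH 8, 120 mM KCl, 10 mM MgCl2, 0.5 mM ATP, 0.5 mM DTT, 30 µg/mL BSA. Drug stocks in DMSO. 10 min at 37 °C, stopped with sarkosyl loading dye. Decatenation read on 1% agarose gel in TBE.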
# Sequence of DNA topoisomerase 2-alpha (P11388 whole entry): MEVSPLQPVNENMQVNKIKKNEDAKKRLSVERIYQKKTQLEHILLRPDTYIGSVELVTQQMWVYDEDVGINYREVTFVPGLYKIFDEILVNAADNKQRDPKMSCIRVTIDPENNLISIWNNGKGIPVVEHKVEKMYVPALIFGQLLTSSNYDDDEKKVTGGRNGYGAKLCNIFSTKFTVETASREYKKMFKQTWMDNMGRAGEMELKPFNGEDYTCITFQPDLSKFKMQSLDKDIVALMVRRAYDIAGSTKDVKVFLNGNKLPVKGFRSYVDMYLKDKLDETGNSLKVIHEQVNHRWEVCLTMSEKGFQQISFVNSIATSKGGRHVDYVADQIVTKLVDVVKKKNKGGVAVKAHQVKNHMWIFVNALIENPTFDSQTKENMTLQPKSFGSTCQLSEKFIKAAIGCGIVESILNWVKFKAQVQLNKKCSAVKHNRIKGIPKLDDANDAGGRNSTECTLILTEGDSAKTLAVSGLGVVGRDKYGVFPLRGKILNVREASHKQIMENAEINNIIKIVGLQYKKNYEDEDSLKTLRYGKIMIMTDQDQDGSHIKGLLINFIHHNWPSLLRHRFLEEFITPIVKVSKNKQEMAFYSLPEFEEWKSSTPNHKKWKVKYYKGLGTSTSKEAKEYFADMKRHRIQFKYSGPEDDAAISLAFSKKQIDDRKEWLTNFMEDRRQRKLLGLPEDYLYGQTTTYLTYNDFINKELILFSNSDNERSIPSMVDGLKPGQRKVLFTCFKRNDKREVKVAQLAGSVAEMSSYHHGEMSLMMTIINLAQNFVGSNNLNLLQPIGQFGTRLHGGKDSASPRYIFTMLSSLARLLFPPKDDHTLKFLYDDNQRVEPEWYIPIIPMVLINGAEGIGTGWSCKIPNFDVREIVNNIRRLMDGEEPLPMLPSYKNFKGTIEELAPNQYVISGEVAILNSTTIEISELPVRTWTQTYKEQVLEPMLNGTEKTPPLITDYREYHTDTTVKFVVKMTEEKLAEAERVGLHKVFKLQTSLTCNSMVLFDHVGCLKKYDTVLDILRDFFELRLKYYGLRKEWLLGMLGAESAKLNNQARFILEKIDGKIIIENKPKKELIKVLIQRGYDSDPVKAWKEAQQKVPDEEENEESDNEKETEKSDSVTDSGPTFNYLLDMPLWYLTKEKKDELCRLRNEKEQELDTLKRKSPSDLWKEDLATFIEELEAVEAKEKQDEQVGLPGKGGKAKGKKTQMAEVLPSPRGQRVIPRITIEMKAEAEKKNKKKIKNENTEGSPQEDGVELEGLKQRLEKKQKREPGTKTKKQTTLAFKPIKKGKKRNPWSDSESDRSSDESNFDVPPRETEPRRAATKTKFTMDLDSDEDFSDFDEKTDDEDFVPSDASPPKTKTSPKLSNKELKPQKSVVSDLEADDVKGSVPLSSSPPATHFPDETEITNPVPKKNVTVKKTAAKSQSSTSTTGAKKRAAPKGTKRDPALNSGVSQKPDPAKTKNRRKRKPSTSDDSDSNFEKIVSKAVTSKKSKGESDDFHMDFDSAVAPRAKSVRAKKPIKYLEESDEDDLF
Compound,IC50 (A549) [nM],IC50 (SK-OV-3) [nM],IC50 (SK-MEL-2) [nM],IC50 (XF498) [nM],IC50 (HCT-15) [nM],IC50 (SNU-638) [nM],IC50 (HT-1080) [nM],IC50 (HL-60) [nM],IC50 [1] [nM]
CCCn1nnc2c1C(=O)c1cnncc1C2=O,26,14,20,85,176,212,75,83,49000
COc1ccc(Cn2nnc3c2C(=O)c2cnncc2C3=O)cc1,54,12,41,118,59,257,330,130,28600
Cn1nnc2c1C(=O)c1cnncc1C2=O,4,3,8,35,103,241,73,82,39000
Cn1nc2c(n1)C(=O)c1cnncc1C2=O,2,0.4,2,4,20,54,7.8,124,55600
O=C1c2cnncc2C(=O)c2[nH]nnc21,9020,7640,> 10000,> 10000,> 10000,> 5000,> 5000,> 5000,52800
CCCCn1nc2c(n1)C(=O)c1cnncc1C2=O,18,17,15,19,18,50,30,151,64800
CC(C)n1nnc2c1C(=O)c1cnncc1C2=O,32,49,16,49,33,57,114,50,33300
CCCCn1nnc2c1C(=O)c1cnncc1C2=O,81,21,23,181,177,155,99,89,43200
CC(C)Cn1nc2c(n1)C(=O)c1cnncc1C2=O,19,43,15,19,29,14,85,38,19400
CCCn1nc2c(n1)C(=O)c1cnncc1C2=O,19,9,9,18,18,43,33,157,44400
CC(C)Cn1nnc2c1C(=O)c1cnncc1C2=O,110,190,66,140,110,69,77,75,29800
CC(C)n1nc2c(n1)C(=O)c1cnncc1C2=O,9,31,7,14,14,11,55,18,54500
CCn1nc2c(n1)C(=O)c1cnncc1C2=O,18,3,4,17,18,46,204,90,61500
CCn1nnc2c1C(=O)c1cnncc1C2=O,6,3,8,34,39,126,68,56,55600
COc1cccc2c1C(=O)c1c(O)c3c(c(O)c1C2=O)C[C@@](O)(C(=O)CO)C[C@@H]3O[C@H]1C[C@H](N)[C@H](O)[C@H](C)O1 [DOXORUBICIN],–,41,19,44,251,52,22,44,–
COc1cc([C@@H]2c3cc4c(cc3[C@@H](O[C@@H]3O[C@@H]5CO[C@@H](C)O[C@H]5[C@H](O)[C@H]3O)[C@H]3COC(=O)[C@H]23)OCO4)cc(OC)c1O [ETOPOSIDE],1160,4280,5720,3480,2800,230,250,370,–
